Assay results as given in ChEMBL document CHEMBL4014343 (J Med Chem, 2017).
In brackets after ≈: the same amount, converted by molar mass. Values belong to the compound of their own block, whether it stands above or below them.

Experiments:
[1] = Solubility of the compound in water by spectrophotometric method; format: physicochemical
Outline: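 Ethanol standard solutions define absorbance maxima; aqueous solubility then quantified spectrophotometrically at that maximum by calibration.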

MCF7 = test: Antiproliferative activity against human MCF7 cells after 3 days by SRB assay; format: functional, cell-based; details: Homo sapiens, MCF7, 72 h
[2] = Antiproliferative activity against human LXFL 529L cells after 3 days by SRB assay; format: functional, cell-based
[3] = biological target: Cyclin-dependent kinase 2/cyclin E1 (Homo sapiens, UniProt P24941); test: Inhibition of full length human C-terminal His6-tagged CDK2/N-terminal GST-tagged CyclinE expressed in baculovirus infected sf21 cells after 10 mins in presence of [gamma32P]ATP by beta counting method
CDK6/cyclin D3 = CDK6/cyclin D3 (Homo sapiens, UniProt Q00534); test: Inhibition of full length human N-terminal His6-tagged CDK6/N-terminal GST-tagged CyclinD3 expressed in sf21 cells after 10 mins in presence of [gamma32P]ATP by beta counting method
Sequence of CDK6/cyclin D3 (P30281 whole entry): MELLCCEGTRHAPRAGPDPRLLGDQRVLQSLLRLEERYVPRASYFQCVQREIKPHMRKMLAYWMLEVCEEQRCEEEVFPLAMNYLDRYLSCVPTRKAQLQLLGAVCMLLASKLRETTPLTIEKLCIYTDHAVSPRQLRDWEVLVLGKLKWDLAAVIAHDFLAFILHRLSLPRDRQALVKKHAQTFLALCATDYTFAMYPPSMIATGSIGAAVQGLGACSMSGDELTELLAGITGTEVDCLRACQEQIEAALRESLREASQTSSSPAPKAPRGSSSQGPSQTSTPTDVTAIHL
Sequence of CDK6/cyclin D3 (Q00534 whole entry): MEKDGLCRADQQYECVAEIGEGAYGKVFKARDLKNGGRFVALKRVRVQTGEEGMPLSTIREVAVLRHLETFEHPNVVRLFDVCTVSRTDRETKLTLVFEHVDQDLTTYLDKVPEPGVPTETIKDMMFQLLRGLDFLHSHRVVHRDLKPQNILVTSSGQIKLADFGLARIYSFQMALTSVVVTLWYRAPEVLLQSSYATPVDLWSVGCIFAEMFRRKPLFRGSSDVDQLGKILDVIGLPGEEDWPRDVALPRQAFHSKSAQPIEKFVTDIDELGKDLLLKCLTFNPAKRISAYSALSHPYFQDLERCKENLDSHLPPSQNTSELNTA

[4] = biological target: Glycogen synthase kinase-3 beta (Homo sapiens, UniProt P49841); test: Inhibition of recombinant GSK3beta (unknown origin) after 10 mins in presence of [gamma32P]ATP by beta counting method
Sequence of Glycogen synthase kinase-3 beta (P49841 whole entry): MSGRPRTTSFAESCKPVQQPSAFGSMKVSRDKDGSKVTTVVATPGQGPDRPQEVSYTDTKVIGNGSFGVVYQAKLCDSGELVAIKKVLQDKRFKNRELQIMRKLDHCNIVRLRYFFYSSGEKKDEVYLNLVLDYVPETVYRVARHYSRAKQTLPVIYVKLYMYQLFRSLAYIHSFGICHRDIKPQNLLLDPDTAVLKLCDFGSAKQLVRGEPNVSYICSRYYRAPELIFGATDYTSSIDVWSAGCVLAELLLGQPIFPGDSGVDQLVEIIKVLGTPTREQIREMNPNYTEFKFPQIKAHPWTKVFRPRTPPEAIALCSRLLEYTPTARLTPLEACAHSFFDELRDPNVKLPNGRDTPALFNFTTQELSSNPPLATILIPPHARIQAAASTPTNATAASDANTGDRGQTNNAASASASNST
Outline: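 Recombinant kinase with 0.4 μCi [γ-32P]ATP per vial, 10 min at 30 °C; spotted on P81 paper, washed in 0.75% phosphoric acid, counted by β-scintillation. IC50 by linear regression versus solvent control; duplicates, ≥3 independent experiments.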

CDK2/Cyclin A2 = CDK2/Cyclin A2 (Homo sapiens, UniProt P24941); test: Inhibition of full length human C-terminal His6-tagged CDK2/N-terminal GST-tagged CyclinA expressed in baculovirus infected sf21 cells after 10 mins in presence of [gamma32P]ATP by beta counting method
[5] = biological target: Cyclin-dependent kinase 1/cyclin B1 (Homo sapiens, UniProt P06493); test: Inhibition of full length human C-terminal His6-tagged CDK1/N-terminal GST-tagged CyclinB expressed in baculovirus infected sf21 cells after 10 mins in presence of [gamma32P]ATP by beta counting method; format: cell-based
Sequence of Cyclin-dependent kinase 1/cyclin B1 (P06493 whole entry): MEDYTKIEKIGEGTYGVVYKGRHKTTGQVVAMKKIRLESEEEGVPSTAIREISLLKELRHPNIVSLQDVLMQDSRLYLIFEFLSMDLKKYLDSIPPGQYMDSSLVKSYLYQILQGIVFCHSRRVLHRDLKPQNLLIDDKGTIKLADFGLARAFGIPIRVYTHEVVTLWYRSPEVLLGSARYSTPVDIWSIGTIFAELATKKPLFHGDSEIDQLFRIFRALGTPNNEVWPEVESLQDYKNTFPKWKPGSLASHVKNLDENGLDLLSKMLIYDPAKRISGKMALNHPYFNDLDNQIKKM
Sequence of Cyclin-dependent kinase 1/cyclin B1 (P14635 whole entry, further chain): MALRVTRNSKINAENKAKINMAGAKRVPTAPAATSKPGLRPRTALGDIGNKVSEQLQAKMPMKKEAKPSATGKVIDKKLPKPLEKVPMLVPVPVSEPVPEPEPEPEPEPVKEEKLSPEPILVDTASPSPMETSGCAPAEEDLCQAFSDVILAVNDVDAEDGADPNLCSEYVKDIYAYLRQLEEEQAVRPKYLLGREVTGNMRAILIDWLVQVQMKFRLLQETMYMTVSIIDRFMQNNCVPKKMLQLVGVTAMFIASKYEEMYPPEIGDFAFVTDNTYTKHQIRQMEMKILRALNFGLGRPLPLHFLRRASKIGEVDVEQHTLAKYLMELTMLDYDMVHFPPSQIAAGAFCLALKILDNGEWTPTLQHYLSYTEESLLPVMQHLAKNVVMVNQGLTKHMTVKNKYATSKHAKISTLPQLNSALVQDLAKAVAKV

Structure (SMILES): COc1ccc2c(c1)/C(=C1/Nc3ccccc3/C1=N\OCCN1CCN(C)CC1)C(=O)N2.Cl
solubility [1]: > 25000 µg/mL
IC50 (MCF7): 890 nM

Structure (SMILES): CN1CCN(CCO/N=C2/C(=C3/C(=O)Nc4ccccc43)Nc3ccccc32)CC1
solubility [1]: 2 µg/mL (≈ 4.96 µM)
IC50 ([2]; lxfl 529l): 860 nM
IC50 (MCF7): 800 nM

Structure (SMILES): CC(C)C[C@H](NC(=O)[C@H](Cc1ccccc1)NC(=O)c1cnccn1)B(O)O [BORTEZOMIB]
IC50 (MCF7): 25 nM

Structure (SMILES): O=C1Nc2ccc(O)cc2/C1=C1/Nc2ccccc2/C1=N\OCCO[C@@H]1O[C@H](CO)[C@@H](O)[C@H](O)[C@H]1O
solubility [1]: 5 µg/mL (≈ 10 µM)
IC50 ([2]; Homo sapiens, LXFL 529L, 72 h): 1200 nM

Structure (SMILES): COc1ccc2c(c1)/C(=C1/Nc3ccccc3/C1=N\OCC(O)CO)C(=O)N2 (stereo not drawn)
solubility [1]: 50 µg/mL (≈ 131 µM)
IC50 ([2]; Homo sapiens, LXFL 529L, 72 h): 530 nM
IC50 [3]: 43 nM
IC50 (MCF7): 300 nM

Structure (SMILES): Cc1ccc2c(c1)/C(=C1/Nc3ccccc3/C1=N\OCCO[C@@H]1O[C@H](CO)[C@@H](O)[C@H](O)[C@H]1O)C(=O)N2
IC50 (CDK6/cyclin D3): 1650 nM
IC50 [4]: 290 nM
solubility [1]: 2 µg/mL (≈ 4.02 µM)
IC50 ([2]; Homo sapiens, LXFL 529L, 72 h): 2000 nM
IC50 (CDK2/Cyclin A2): 9300 nM
IC50 [3]: 920 nM
IC50 (MCF7): 1500 nM
IC50 [5]: > 10000 nM

Structure (SMILES): O=C1Nc2ccccc2/C1=C1/Nc2ccccc2/C1=N\OCCCC(O)CO (stereo not drawn)
solubility [1]: 2 µg/mL (≈ 5.27 µM)
IC50 ([2]; Homo sapiens, LXFL 529L, 72 h): 560 nM

Structure (SMILES): CCO/N=C1/C(=C2/C(=O)Nc3ccccc32)Nc2ccccc21
IC50 ([2]; Homo sapiens, LXFL 529L, 72 h): 7600 nM

Structure (SMILES): O=C1Nc2ccccc2/C1=C1/Nc2ccccc2/C1=N\OCCC(O)CO (stereo not drawn)
solubility [1]: 3 µg/mL (≈ 8.21 µM)
IC50 ([2]; Homo sapiens, LXFL 529L, 72 h): 650 nM
IC50 [3]: 230 nM

Structure (SMILES): CN1CCN(c2ccc(NC(=O)c3ccc4c(c3)C(=O)/C(=C3/C(=O)Nc5ccccc53)N4)cc2)CC1
solubility [1]: 4.2 µg/mL (≈ 8.76 µM)
IC50 (MCF7): 10000 nM

Structure (SMILES): O=C1Nc2ccccc2/C1=C1/Nc2ccccc2/C1=N\OCCCCO
solubility [1]: 0.1 µg/mL (≈ 0.286 µM)
IC50 ([2]; Homo sapiens, LXFL 529L, 72 h): 2600 nM

Structure (SMILES): CN(C)c1ccc(NCCO/N=C2/C(=C3/C(=O)Nc4ccccc43)Nc3ccccc32)cc1
solubility [1]: 1.4 µg/mL (≈ 3.19 µM)
IC50 ([2]; Homo sapiens, LXFL 529L, 72 h): 5100 nM

Structure (SMILES): COc1ccc2c(c1)/C(=C1\Nc3ccccc3\C1=N/OCCO[C@@H]1O[C@H](CO)[C@@H](O)[C@H](O)[C@H]1O)C(=O)N2
IC50 (CDK6/cyclin D3): 410 nM
IC50 [4]: 100 nM
solubility [1]: 50 µg/mL (≈ 97.4 µM)
IC50 ([2]; Homo sapiens, LXFL 529L, 72 h): 1100 nM
IC50 (CDK2/Cyclin A2): 840 nM
IC50 [3]: 90 nM
IC50 (MCF7): 700 nM
IC50 [5]: 5580 nM

Structure (SMILES): O=C1Nc2ccccc2/C1=C1/Nc2ccccc2/C1=N\OCCO[C@@H]1O[C@H](CO)[C@@H](O)[C@H](O)[C@H]1O
IC50 (CDK6/cyclin D3): 1350 nM
IC50 [4]: 810 nM
solubility [1]: 30 µg/mL (≈ 62.1 µM)
IC50 (CDK2/Cyclin A2): ≥ 10000 nM
IC50 [3]: 1700 nM
IC50 [5]: > 10000 nM

Structure (SMILES): COc1ccc2c(c1)/C(=C1/Nc3ccccc3/C1=N\OCCN1CCN(C)CC1)C(=O)N2
solubility [1]: 400 µg/mL (≈ 923 µM)
IC50 ([2]; Homo sapiens, LXFL 529L, 72 h): 1200 nM

Results, then the compound that gave them:

solubility [1]: 278 µg/mL (≈ 908 µM)
Structure (SMILES): O=C1Nc2ccccc2/C1=C1/Nc2ccc(C(=O)O)cc2C1=O

solubility [1]: 2.7 µg/mL (≈ 9.21 µM)
IC50 (MCF7): 3600 nM
Structure (SMILES): O=C1Nc2ccccc2/C1=C1/Nc2ccc(O)cc2/C1=N\O

solubility [1]: 7.3 µg/mL (≈ 26.2 µM)
IC50 (MCF7): 10700 nM
Structure (SMILES): O=C1Nc2ccccc2/C1=C1/Nc2ccc(O)cc2C1=O

IC50 (CDK6/cyclin D3): 160 nM
IC50 [4]: 90 nM
IC50 (CDK2/Cyclin A2): 210 nM
IC50 [3]: 54 nM
IC50 [5]: 910 nM
Structure (SMILES): COc1ccc2c(c1)/C(=C1/Nc3ccccc3/C1=N\O)C(=O)N2

solubility [1]: 16.1 µg/mL (≈ 42.8 µM)
IC50 (MCF7): 5430 nM
Structure (SMILES): CN(C)CCNC(=O)c1ccc2c(c1)C(=O)/C(=C1/C(=O)Nc3ccccc31)N2

solubility [1]: < 0.1 µg/mL
Structure (SMILES): O=C1Nc2ccccc2/C1=C1/Nc2ccc([N+](=O)[O-])cc2C1=O

solubility [1]: 0.6 µg/mL (≈ 1.71 µM)
IC50 (MCF7): > 100000 nM
Structure (SMILES): O=C1Nc2ccc(C(=O)O)cc2/C1=C1/Nc2ccc(C(=O)O)cc2C1=O

solubility [1]: < 1 µg/mL
Structure (SMILES): O=C1Nc2ccccc2/C1=C1/Nc2ccc(C(=O)O)cc2/C1=N\O

IC50 (MCF7): 7600 nM
Structure (SMILES): Nc1ccc2c(c1)C(=O)/C(=C1/C(=O)Nc3ccccc31)N2

IC50 (MCF7): 6000 nM
Structure (SMILES): COc1ccc2c(c1)C(=O)/C(=C1/C(=O)Nc3ccc(OC)cc31)N2

solubility [1]: 23.9 µg/mL (≈ 61.5 µM)
IC50 (MCF7): 17900 nM
Structure (SMILES): CN1CCN(C(=O)c2ccc3c(c2)C(=O)/C(=C2/C(=O)Nc4ccccc42)N3)CC1
